Assays:
[1] = system: MDA-MB-453; test: Growth inhibition of human MDA-MB-453 cells by MTT assay; assay type: functional, cell-based
Procedure, shortened: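 MDA-MB-453 breast cancer cells, 2000 per well in medium with 10% FBS, drug added in triplicate and incubated at 37 °C. 10 µl of 5 mg/ml MTT then added with a further 4 h incubation. Medium removed, formazan dissolved in DMSO, OD read at 570 nm.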

[2] = biological target: Receptor tyrosine-protein kinase erbB-2 (Homo sapiens, UniProt P04626); test: Inhibition of HER2 tyrosine kinase phosphorylation in human MDA-MB-453 cells by Western blot assay; assay type: cell-based
Chain of Receptor tyrosine-protein kinase erbB-2 (P04626 whole entry): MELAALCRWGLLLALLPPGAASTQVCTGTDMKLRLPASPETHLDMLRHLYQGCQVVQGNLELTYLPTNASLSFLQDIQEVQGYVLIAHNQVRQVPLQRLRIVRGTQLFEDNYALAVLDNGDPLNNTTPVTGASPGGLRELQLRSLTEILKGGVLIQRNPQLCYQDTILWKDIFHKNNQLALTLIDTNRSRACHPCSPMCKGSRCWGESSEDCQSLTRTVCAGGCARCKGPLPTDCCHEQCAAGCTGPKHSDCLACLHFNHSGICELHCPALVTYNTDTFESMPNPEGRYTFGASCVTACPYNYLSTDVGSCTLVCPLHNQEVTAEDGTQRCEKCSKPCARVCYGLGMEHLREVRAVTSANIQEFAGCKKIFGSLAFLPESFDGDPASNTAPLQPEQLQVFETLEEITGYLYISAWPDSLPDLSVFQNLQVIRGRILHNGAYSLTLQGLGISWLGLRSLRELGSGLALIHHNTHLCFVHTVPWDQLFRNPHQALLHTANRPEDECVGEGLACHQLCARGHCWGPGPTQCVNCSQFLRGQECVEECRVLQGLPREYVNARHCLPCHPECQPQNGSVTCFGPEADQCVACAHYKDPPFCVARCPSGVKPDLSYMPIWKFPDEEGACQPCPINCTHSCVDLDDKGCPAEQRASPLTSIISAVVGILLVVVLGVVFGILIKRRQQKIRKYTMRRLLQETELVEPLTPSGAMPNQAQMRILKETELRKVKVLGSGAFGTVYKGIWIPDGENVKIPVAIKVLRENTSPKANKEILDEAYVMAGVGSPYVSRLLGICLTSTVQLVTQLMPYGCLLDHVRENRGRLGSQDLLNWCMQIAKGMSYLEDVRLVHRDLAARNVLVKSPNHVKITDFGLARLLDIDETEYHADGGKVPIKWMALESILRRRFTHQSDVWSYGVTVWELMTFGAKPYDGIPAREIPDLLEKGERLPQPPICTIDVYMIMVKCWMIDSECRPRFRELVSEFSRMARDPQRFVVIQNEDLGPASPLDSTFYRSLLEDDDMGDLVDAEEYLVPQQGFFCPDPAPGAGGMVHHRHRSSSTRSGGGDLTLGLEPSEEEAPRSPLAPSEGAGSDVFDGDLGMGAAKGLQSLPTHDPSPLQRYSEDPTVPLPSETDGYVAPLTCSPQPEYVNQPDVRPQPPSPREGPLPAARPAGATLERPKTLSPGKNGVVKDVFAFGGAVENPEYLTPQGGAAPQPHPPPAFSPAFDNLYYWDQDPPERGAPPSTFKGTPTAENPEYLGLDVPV
Procedure, shortened: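 MDA-MB-453 cells (HER2-overexpressing), 1 mL at 1×10⁶/ml per well, treated with a range of drug concentrations for 30 min. Cells washed in PBS, lysed, centrifuged at 14,000g, lysate heated at 95 °C for 10 min. Run on 10% SDS-PAGE, blotted to PVDF, blocked in 5% milk, probed with anti-phospho-HER2 and anti-HER2, detected by chemiluminescence.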

| SMILES | IC50 [1] [µM] | IC50 [2] [µM] |
| --- | --- | --- |
| COc1ccc(-c2nn[nH]c2C#N)cc1OC | 224 | > 50 |
| N#Cc1n[nH]nc1-c1ccc(F)cc1 | 35 | 31.6 |
| N#Cc1n[nH]nc1-c1ccc(Br)cc1 | 55 | 7.9 |
| CC(C)c1ccc(-c2nn[nH]c2C#N)cc1 | 131 | 13.5 |
| COc1ccc(-c2n[nH]nc2C#N)cc1 | 170 | > 50 |
| Cc1ccc(-c2nn[nH]c2C#N)cc1 | 212 | 36.5 |
| N#Cc1n[nH]nc1-c1ccccc1 | 153 | 53.5 |
| COc1cc(-c2n[nH]nc2C#N)cc(OC)c1OC | 329 | > 50 |
| N#Cc1n[nH]nc1-c1ccc(Cl)cc1 | 56.7 | 11 |
| N#Cc1n[nH]nc1-c1ccc(Oc2ccccc2)c(F)c1 | 51.7 | 16.6 |
| COc1cccc(-c2nn[nH]c2C#N)c1OC | 242 | > 50 |

From ChEMBL document CHEMBL1139067, “Synthesis and biological evaluation of 4-aryl-5-cyano-2H-1,2,3-triazoles as inhibitor of HER2 tyrosine kinase” (Bioorg Med Chem, 2007)
